The structures appear in SMILES notation.

Data set [1] in a line: In vivo radiosensitization of KHT tumors in mice by administration at a dose of 0.17 mmol/kg intraperitoneally. The optimum time interval between injection and irradiation of tumor was 60 minutes. The class given is ADME, organism-based. The conditions noted are these: mouse, ip, 1 h.
In the next data set the test system is Mus musculus. The experiment in a line: The maximum tolerated dose described as the highest single intraperitoneal dose which did not produce severe or persistent clinical signs or death of the adult non-tumor bearing mice within 24 hours. The class given is functional. The essentials:
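Adult non-tumor-bearing mice received escalating single ip doses of compound, dissolved fresh in 0.1 M phosphate-buffered saline, pH 7.4, at 0.02 mL/g body weight.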

Data set [2] concerns V79. The experiment in a line: Reduction of optical density by 50% compared to controls when assay was performed under nitrogen in Hypoxic V79 Cells. The class given is functional, Cricetulus griseus. The method in brief:
(§1)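 V79 cells were tested in an MTT assay, with incubations run under air or under nitrogen. Optical density was taken as proportional to the number of viable cells at the end of incubation. C50 is the concentration lowering optical density by 50% versus controls. The ratio is C50(AIR)/C50(N2).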

In data set [3] the test system is V79. The experiment in a line: Reduction of optical density by 50% compared to controls when assay was performed under air in […] V79 Cells. Format: functional, Cricetulus griseus. The method in brief: as §1
The nature of data set [4]: The ratio of C50(AIR) to that of C50(N2). Format: functional. The essentials:
as §1

In data set [5] the test system is V79 cells (Cricetulus griseus). The experiment in a line: In vitro concentration of gamma-radiation to give an enhancement ratio of 1.6 when compared to control V79.
The subject of data set [6] is V79. The experiment in a line: Compound was evaluated for its concentration to reduce the optical density by 50% compared to controls when assay was performed under air in […] V79 Cells. Format: functional, Cricetulus griseus. The method in brief:
as §1

Data set [7] can be described thus: In vivo radiosensitization of KHT tumors in mice by administration at a dose of 0.38 mmol/kg intraperitoneally. The optimum time interval between injection and irradiation of tumor was 60 minutes. The conditions noted are these: mouse, ip, 1 h. The class given is ADME, organism-based.
Data set [8] is described as follows: In vivo radiosensitization of KHT tumors in mice by administration at a dose of 0.34 mmol/kg intraperitoneally. The optimum time interval between injection and irradiation of tumor was 30 minutes. The class given is ADME, organism-based. The conditions noted are these: mouse, ip, 0.5 h.

In the case of `Cl.O=C(NCCN1CCCCC1)c1ccc([N+](=O)[O-])o1`, in data set [1], the Surviving fraction was determined as 0.0022. Also, in the data set with Mus musculus, the MTD stood at 0.17 mM/kg. The C50 with V79 [2] is 0.016 mM; in the data set with V79 [3], 0.05 mM. Besides, the Ratio in data set [4] was determined as 3. The Activity in data set [5] is given as 0.01 mM.
For `C=CCNC(=O)c1ccc([N+](=O)[O-])s1`, the results for the C50 in the data set on V79 [2] and in the data set with V79 [6] were 0.11 mM and 0.3 mM, respectively. For the same compound, the Ratio in [4] was 2.5. Moreover, the Activity in data set [5] is reported as 0.08 mM.
`Cc1cc(CC2CO2)sc1[N+](=O)[O-]` (stereo unspecified): the C50 in the data set with V79 [2] came out at 0.045 mM; in the data set with V79 [3], 0.065 mM. Also, the Ratio in data set [4] was 1.3. In data set [5], the Activity is listed as 0.06 mM.
On to `O=[N+]([O-])c1nccn1CC(O)CN1CC1` (stereo unspecified), for which the Surviving fraction in data set [7] is given as 0.00083. The compound further registered an MTD with Mus musculus of 0.38 mM/kg. The C50 was 0.0045 mM in the data set on V79 [2] and 0.3 mM with V79 [3]. The Ratio in data set [4] was determined as 67. Also, in data set [5], the Activity turned out to be 0.1 mM.
With `O=C(/C=C/c1ccc([N+](=O)[O-])s1)NCC1CO1` (stereo unspecified), the C50 in the data set with V79 [2] and with V79 [3] was 0.08 mM throughout. Besides, in [4], the Ratio was found to be 1. The Activity in [5] was determined as 0.05 mM.
Consider `Cc1sc(C(=O)NCC2CO2)cc1[N+](=O)[O-]` (stereo unspecified), for which the C50 is 0.4 mM in the data set on V79 [2] and 0.35 mM with V79 [3]. In data set [4], the Ratio was determined as 0.9. Moreover, the Activity in data set [5] is reported as 0.2 mM.
For `O=C(NCC1CO1)c1ccc([N+](=O)[O-])s1` (stereo unspecified) the same measures were 0.15 mM, 0.15 mM, 1 and 0.05 mM.
With `Br.O=[N+]([O-])c1nccn1CC(O)CNCCBr` (stereo unspecified), in the data set with Mus musculus, the MTD stood at 1 mM/kg. The values for the C50 with V79 [2] and with V79 [3] were 0.09 mM and 2.3 mM, respectively. In data set [4], the Ratio was found to be 26. Further, the Activity in data set [5] is given as 0.1 mM.
For `COC(=O)[C@H](CCCCN)NC(=O)c1cc([N+](=O)[O-])c(C)s1.Cl` the same measures were 0.34 mM/kg, 0.35 mM, 0.35 mM, 1 and 0.05 mM.
`Cc1sc(C(=O)NCCCN2CCCC2)cc1[N+](=O)[O-].Cl`: the MTD in the data set with Mus musculus turned out to be 0.24 mM/kg. Also, in [5], the Activity amounted to 0.03 mM.
`COCC(O)Cn1ccnc1[N+](=O)[O-]` (stereo unspecified) [MISONIDAZOLE] returned an MTD in the data set on Mus musculus of 4 mM/kg. The C50 with V79 [2] was found to be 4 mM; with V79 [3] it was 45 mM. For the same compound, the Activity in [5] stood at 0.6 mM.
In the case of `Cc1sc(C(=O)NCCN(C)C)cc1[N+](=O)[O-].Cl`, in data set [8], the Surviving fraction was 0.005. The MTD with Mus musculus stood at 0.34 mM/kg. Moreover, the Activity in data set [5] is reported as 0.1 mM.
In turn, `Cc1sc(C(=O)NCCN2CCOCC2)cc1[N+](=O)[O-].Cl` gave an MTD in the data set with Mus musculus of 0.34 mM/kg. The C50 in the data set with V79 [2] and with V79 [3] was 2.5 mM each time. The Ratio in data set [4] was 1. Besides, the Activity in [5] was found to be 1 mM.
Turning to `Cc1sc(C(=O)NCCN2CCCCC2)cc1[N+](=O)[O-].Cl`, in the data set on Mus musculus, the MTD was <0.34 mM/kg. For the same compound, the figures for the C50 in the data set with V79 [2] and in the data set with V79 [3] were 0.8 mM and 1.8 mM, respectively. Also, the Ratio in data set [4] turned out to be 2.3. For the same compound, in data set [5], the Activity is 0.07 mM.

The values are drawn from ChEMBL document CHEMBL1125578, “Synthesis of a series of nitrothiophenes with basic or electrophilic substituents and evaluation as radiosensitizers and as bioreductively activated cytotoxins” (J Med Chem, 1991).
